TCR-CD3 inh – blocks the human TCR-CD3 interaction; TAMRA-labeled TCR probe fluorescence, biochemical; AID 651800; inhibition, % at 9.4 µM; actives 0.37% (n = 360,000); in the data active means inhibition above about 19%;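 further: recombinant mutant TCR 2C K166C tagged with TAMRA read by polarization; 0% = receptor in buffer alone and 100% = receptor with positive control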
DAGLB inhibitor – diacylglycerol lipase beta (human) inhibition; inhibition, % at 5.17 µM; HEK293T DAGLB membrane lysate, EnzChek fluorogenic substrate; actives 0.059% (n = 340,000); Q8NCG7; in the data active means inhibition above about 34%;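 further: 0% = enzyme with vehicle and 100% = wells lacking enzyme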
Target sequence (Q8NCG7 whole entry, looked up): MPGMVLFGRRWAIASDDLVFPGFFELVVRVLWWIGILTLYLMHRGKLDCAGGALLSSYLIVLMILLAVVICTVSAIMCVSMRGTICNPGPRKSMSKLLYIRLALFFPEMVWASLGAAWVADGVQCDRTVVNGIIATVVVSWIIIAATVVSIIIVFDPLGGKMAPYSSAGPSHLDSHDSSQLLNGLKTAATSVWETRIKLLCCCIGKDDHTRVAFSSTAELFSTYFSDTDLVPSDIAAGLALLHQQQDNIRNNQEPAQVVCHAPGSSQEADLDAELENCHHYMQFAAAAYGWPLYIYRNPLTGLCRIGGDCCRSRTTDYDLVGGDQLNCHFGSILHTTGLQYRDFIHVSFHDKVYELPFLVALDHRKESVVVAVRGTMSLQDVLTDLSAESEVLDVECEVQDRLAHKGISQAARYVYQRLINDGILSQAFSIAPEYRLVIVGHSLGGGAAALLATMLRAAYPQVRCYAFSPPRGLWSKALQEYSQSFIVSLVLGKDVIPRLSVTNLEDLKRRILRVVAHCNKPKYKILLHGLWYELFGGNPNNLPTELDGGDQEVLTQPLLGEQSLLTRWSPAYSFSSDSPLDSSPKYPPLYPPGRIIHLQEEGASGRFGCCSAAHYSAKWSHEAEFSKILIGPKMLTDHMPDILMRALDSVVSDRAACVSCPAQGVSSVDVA
SIAE inh – inhibitors of human sialic acid acetylesterase SIAE; Q9HAT2; actives 0.69% (n = 370,000); AID 1053197; SIAE FP-Rh probe binding, fluorescence polarization; inhibition, % at 9.66 µM;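 active means inhibition above a cutoff: mean of compounds within the control limits plus 3 SD of those, cut at about 17% in these data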;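 further: 0% = plate median of compound wells and 100% = probe without SIAE protein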
ABHD4 inh – inhibits mouse alpha/beta hydrolase domain 4. Q8VD66. purified mABHD4, FP-Rh probe fluorescence polarization. inhibition, % at 8.92 µM. actives 0.54% (n = 370,000). AID 720543;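 active means inhibition exceeding the mean over every tested compound plus 3 SD, cut at about 30% in these data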;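 further: 0% = plate median of compound wells and 100% = S159A mutant with DMSO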
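Assay system: mABHD4 protein; medium: HEPES pH 7.0, NaCl, Pluronic buffer; dosing: 8.92 µM, single dose; schedule: 45 min + 60 min at 25 °C; signal: FP readout, ex 525 nm / em 598 nm; read-out: normalized percent inhibition of probe labeling; repeats: single replicate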
HTRA1 inh – blocks human HTRA1 serine peptidase. actives 0.5% (n = 340,000). recombinant HTRA1, FP-rhodamine activity-based probe, fluorescence polarization. inhibition, % at 5.96 µM; in the data active means inhibition above about 36%;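 further: 0% = enzyme with DMSO and 100% = wells lacking enzyme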
An asterisk follows results filed as active; . = no result given; ! = a repeat was not active. Most compounds without a hit are left out; they make up all but 1.6% or so of the library.

SMILES	TCR-CD3 inh	DAGLB inhibitor	SIAE inh	ABHD4 inh	HTRA1 inh
CN(c1ccccc1)S(=O)(=O)c1ccc(NC(=O)c2ccc(-c3ccccc3)cc2)cc1	63.0*	-4.3	4.1	-14.5	-51.3
O=C(OCc1cn(Cc2ccc(F)c(F)c2)nn1)N1CCOCC1	.	.	-3.1	3.4	.
CCCCOCCCNC(=O)C[C@H]1C[C@@]2(C(=O)OCC)CCCC3=C2N(CCC3)C1=O	.	.	-0.1	-0.6	.
C=CCN1C(=O)/C(=C2/Sc3ccccc3N2CCCS(=O)(=O)O)SC1=S	1.6	5.7	3.3	36.4*	17.1
COc1ccc(C=NNc2nc3ccccc3s2)cc1	5.0	0.9	9.1	9.0	1.6
On1onc2c3cc(-c4ccccc4)nc3ccc21	-0.3	-0.1	17.6*	-18.1	1.6
COC1=CC(=O)C(C2CC(=O)c3c(O)cc(O)cc3O2)=CC1=O (stereo not drawn)	3.3	0.1	10.9	48.7*	17.8
CCOc1cc(CNc2ccc(O)cc2)cc(Br)c1OCc1ccccc1F	.	-1.8	.	.	44.4*
CCc1nc(C)ccc1OCC(=O)NCCCN(C)C	7.6	-2.0	19.8*	16.6	9.0
COc1ccc(C(=O)Nc2nc(CC(=O)NCCc3ccccc3)cs2)cc1	4.5	0.0	-1.3	-4.8	-9.8
Cc1cc(O)c(C=O)c2c1C(=O)Oc1c(CO)c(O)c3c(c1O2)C(O)OC3=O (stereo not drawn)	.	24.0	.	.	41.1*
CC(=O)Nc1ccc(NC2=C/C(=N/S(=O)(=O)c3cccs3)c3ccccc3C2=O)cc1	1.7	.	13.3	34.0*	.
O=C(N/N=C/c1cc(Br)ccc1O)C(=O)Nc1ccccc1OC(F)(F)C(F)F	9.9	11.8	3.2	13.8	45.9*
CN(CCO)c1ccc(C=NNc2ccc([N+](=O)[O-])cc2S(=O)(=O)Nc2ccccc2C(=O)O)cc1	1.0	.	2.6	46.1*	.
O=C(NCc1ccc(Cl)cc1)OCCN1C(=O)CCC12CCC(c1ccccc1)CC2 (stereo not drawn)	.	.	4.5	6.7	.
CC(C)C(=O)N1CCC(Oc2cccnc2)CC1	.	.	4.3	3.6	.
COc1cc(C2Nc3cccc4cccc(c34)N2)ccc1O	-9.7	3.9	54.2*	0.2	20.9
O=C(N/N=C/c1sc(N2CCOCC2)nc1-c1ccccc1)c1ccccc1O	-11.1	-0.2	11.7	12.5	25.0
C=CCN(C)CC#Cc1ccc(C)cc1	.	.	-2.7	4.6	.
O=C(NC1CCCCN(Cc2ccc(Cl)cc2)C1=O)c1cccs1 (stereo not drawn)	.	.	-2.3	1.5	.
CCOc1ccc2[nH]c3c(NCCN(C)C)ncnc3c2c1	-8.3	1.5	2.0	4.4	8.7
CC(=O)C(C)Oc1ccc(Cc2ncc(C(F)(F)F)cc2Cl)cc1 (stereo not drawn)	0.2	-6.3	5.0	-3.6	5.6
CCn1c(SCc2ccc(C(C)(C)C)cc2)nnc1-c1ccc(C(C)(C)C)cc1	.	.	2.2	0.5	.
O=C(CSc1nnnn1-c1ccc2c(c1)OCCO2)N1CCc2ccccc21	1.9	0.3	26.8*	11.3	-3.1
COc1cccc2c1C(=O)c1c(O)c3c(c(O)c1C2=O)C[C@@](O)(C(=O)CO)C[C@@H]3O[C@H]1C[C@H](N)[C@@H](O)[C@H](C)O1	.	-4.7	.	.	68.8*
SMILES	TCR-CD3 inh	DAGLB inhibitor	SIAE inh	ABHD4 inh	HTRA1 inh
O=C(N/N=C/c1ccco1)c1cccc(N2Cc3ccccc3C2)c1	24.5*	1.5	-1.9	-0.9	10.4
CCCc1ccc(-c2cc(NC(=O)Cc3c(C)[nH]c4ccccc34)ccc2N(C)c2cccnc2)cc1	-3.1	.	8.4	37.2*	.
CC1Oc2cc3oc4c(O)c(O)ccc4c(=O)c3c(O)c2C1(C)C (stereo not drawn)	.	24.8	.	.	71.8*
O=C(Nc1cccc(Cl)c1)Nc1cc(S(=O)(=O)N2CCCCC2)ccc1Cl	84.8*	-4.1	-230.3	-170.2	-141.9
CCC(=O)OC1(C)C(=O)C=C2C=C(c3ccsc3)OC=C2C1=O (stereo not drawn)	.	7.4	.	.	48.1*
N#Cc1ccc(/C=N/NC(=S)Nc2ccc(S(=O)(=O)N3CCOCC3)cc2)cc1	-1.6	3.0	-8.1	3.3	-11.1
O=C1c2cc(Br)ccc2N(Cc2ccc(Br)cc2)S(=O)(=O)C1c1cc(Cl)c(Cl)cc1[N+](=O)[O-] (stereo not drawn)	.	30.7	.	.	52.6*
O=C(CN1CCN(Cc2ccccc2)CC1)N/N=C\c1ccccc1[N+](=O)[O-]	.	.	1.3	0.8	.
O=C(CSc1cn(CCNC(=O)c2ccccc2)c2ccccc12)NCc1ccco1	1.3	-4.4	18.2*	-1.1	-10.9
CC1CCC(C(C)C)C(OCC(O)CNC(C)(C)C)C1 (stereo not drawn)	-1.1	-2.7	-1.6	-2.7	-9.7
O=[N+]([O-])c1cc(Cc2ccccc2)cc(C=Nc2ccc(N3CCOCC3)cc2)c1O	.	20.9	.	.	28.9
O=C(OCCN1CCN(C2CN(Cc3cn(Cc4ccccc4F)nn3)S(=O)(=O)C2)CC1)c1cc2ccccc2o1 (stereo not drawn)	.	.	-4.5	-1.5	.
O=C(c1ccc(OCCN2CCCCC2)cc1)c1c(-c2ccc(O)cc2)sc2cc(O)ccc12	4.1	0.8	27.0*!	14.4	7.2
COC(=O)c1ccc(C2Nc3ccc(/C(C)=N/NC(=O)C(OC)c4ccccc4)cc3C3C=CCC32)cc1 (stereo not drawn)	1.4	11.9	21.8*	14.3	20.8
COc1cccc(CN(C(=O)Cc2c[nH]c3ccccc23)C(C(=O)NC2CCCCC2)c2ccc(C)o2)c1 (stereo not drawn)	-1.2	-7.0	18.0*	-6.4	-32.8
COc1cccc2sc(Nc3nc4ccc(NC(C)=O)cc4s3)nc12	2.1	8.5	-3.0	3.1	3.7
CC(C)(C)S(=O)N1C[C@@H]2CC(=O)C(c3ccccc3)=C2[C@H]1CCO (stereo partly drawn)	-7.9	.	0.5	5.3	.
CN1CCN(C(=O)Cn2c(=O)oc3cc(S(=O)(=O)NCc4ccccc4)ccc32)CC1	5.4	-1.2	25.2*	-1.1	2.3
O=C(Nc1ccc2c(c1)OCO2)c1cc2ncc(Br)cn2n1	7.9	21.4	68.4*	-0.8	14.3
COC(=O)C(NC(=O)c1ccccc1)=C1C=C(C)OC(C)=C1	-5.1	-0.1	18.4*	0.0	3.1
O=C(CC[C@H]1O[C@@H](n2cnc3c(NC(=O)c4ccccc4)ncnc32)[C@H](O)[C@@H]1O)NCC(F)(F)F	-8.4	.	-0.9	0.7	.
COc1cccc(CN(C(=O)c2ccco2)C(C(=O)NC2CCCC2)c2cccnc2)c1 (stereo not drawn)	-11.8	0.6	135.3*	-4.0	-0.2
O=S1(=O)N[C@@H](Cc2ccccc2)COc2cccc(NCCCN3CCOCC3)c21	0.5	.	6.7	2.9	.
CCOc1cccc(C=NNC(=O)C(=O)Nc2cccc(C(F)(F)F)c2)c1O	7.6	.	3.6	8.5	.

Bioassay records: PubChem, The Scripps Research Institute Molecular Screening Center
